ERAP1 inh: inhibitors of human ERAP1 aminopeptidase; recombinant ERAP1, Leu-AMC fluorescence, 60 min; Q9NZ08; AID 652197; inhibition, % at 10.7 µM; hit rate 0.15% among 340,000;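 active = mean replicate inhibition of at least 30%, or all replicates individually reaching that 30% level; inactive = mean below 30% and not every replicate reaching it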;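 also: 0% = neutral control wells and 100% = L-leucinethiol positive control wells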
Cneo AK release: causes C. neoformans cell lysis; AID 651654; adenylate kinase release luminescence, 4 h; normalised: neutral wells 0, clomiphene wells 100; hit rate 0.2% among 360,000; lysis activity, % at 15 µM;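 active = mean lysis activity across replicates of at least 80%, whatever share of replicates individually reach that level; inactive = mean lysis activity below 80%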
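Assay system: log-phase C. neoformans yeast / Quantity: yeast cell density of 5 × 10^6 cells/mL / Medium: fresh YPD growth medium / Compound: single dose / Timing: static 4 h at 37 °C with compound, 1 h detection / Measured by: adenylate kinase release luminescence / Read-out: lysis from increased AK signal / Benchmarks: Clomiphene as positive lysis control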
HIV Env fusion: HIV envelope-mediated fusion inhibition; hit rate 1.1% among 360,000; inhibition, % at 12.3 µM; HeLa-JRFL Env/CEM21 cell fusion, luciferase;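 active = mean replicate inhibition score of at least 50 and every replicate individually at or above 50; inconclusive = only one of the two criteria met; inactive = mean below 50 and not all replicates reaching 50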;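 also: 0% = plate neutral controls and 100% = maraviroc near 300 nM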
MITF TRPM1 HTS: increases MITF-driven TRPM1 promoter luciferase signal. SK-MEL-5 TRPM1-promoter luciferase, 24 h; % of positive control, neutral wells = 0. activation, % at 12.5 µM. hit rate 0.75% among 300,000. AID 588334;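 active = mean activation of at least 80% with every replicate also reaching 80%; inconclusive = mean reaches 80% but some replicate falls short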;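 also: 0% = neutral control wells and 100% = parthenolide positive control wells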
esBAF inh: inhibitors of esBAF chromatin remodeling in mouse ES cells; reporter increase, % at 12.5 µM; AID 602393; Bmi1-luciferase knock-in reporter, 24 h; 100% = twice the neutral-well signal; hit rate 2% among 350,000; in the data active = activation above about 40%; inconclusive = no clear call, values can overlap the other calls;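 also: 0% = median of the plate's neutral control wells and 100% = double that signal; a rise in the Bmi1 reporter signal indicates esBAF inhibition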
Wnt bcat act: activates Wnt/beta-catenin signaling in a reporter cell assay; activation, % at 9.35 µM; activator, plate reader; hit rate 1.2% among 300,000; in the data active = activation above about 30%, passing the limit was not always enough; inconclusive = no clear call, values can overlap the other calls;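 also: 0% = neutral control wells and 100% = positive control wells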
An asterisk follows results filed as active; ? = inconclusive; . = no result shown; ! = a repeat was not active; [ ] = another dose, or the depositor's remark. Shown are actives, neighbours in structure and some others; about 3.5% of the full set was active somewhere.

SMILES	ERAP1 inh	Cneo AK release	HIV Env fusion	MITF TRPM1 HTS	esBAF inh	Wnt bcat act
C[C@H](CO)N1C[C@H](C)[C@@H](CN(C)C(=O)Nc2ccc3c(c2)OCO3)Oc2ccc(N(C)C)cc2C1=O	-3.9	6.5	4.6[16.7 µM]	.	4.6	.
O=C(c1ccc(Cl)s1)N1CCc2ccccc21	.	-8.2	-215.2	66.9	26.6	.
CCOC(=O)C1CCCN(CCC(=O)Nc2ccc(C)c(C)c2)C1 (stereo unspecified)	-3.9	1.1	16.6	-5.3	-0.5	-0.4
C[C@@H]1CN([C@@H](C)CO)C(=O)c2cc(NC(=O)Cn3cnnn3)ccc2O[C@H]1CN(C)Cc1ccc(Cl)c(Cl)c1	1.1	-4.7	1.2[16.7 µM]	.	-1.7	.
O=C(c1cnn(-c2ccccc2)c1)c1cc(F)ccc1O	0.8	-4.6	-23.9	66.0	89.3*	13.8
S=C(Nc1cccc2ccccc12)NC1CCCCC1	-5.9	-2.4	6.0	7.1	57.4*	15.1
O=C(C1=C[C@@H](c2ccc(C(F)(F)F)cc2)C[C@@H](OCc2ccc(CO)cc2)O1)N1CCCC1	0.3	-11.8	-21.7[16.7 µM]	.	.	.
O=C(c1ccc(F)cc1)N1CCCCN2[C@H](CO)[C@H](c3ccc(C#CC4(O)CCCC4)cc3)[C@H]2C1	5.3	-0.1	.	.	.	.
CC1CCCCN1C(=O)CSc1nnc(-c2cccs2)o1 (stereo unspecified)	-5.1	5.8	-29.2	?	18.2	21.9
CSc1cccc(NC(=O)c2sc3nc4n(c(=O)c3c2C)CCC4)c1	0.2	-1.0	-28.4	?	53.7*	17.9
O=C(CC(Nc1ccc(F)cc1)C(=O)O)c1ccccc1 (stereo unspecified)	.	-0.5	-362.9	.	48.9*	.
O=C(Nc1sc2c(c1C(=O)O)CCCC2)c1cccs1	.	0.5	-104.5	33.4	56.3*	.
C=CCNC(=O)c1ccc2nc(Cc3ccc(OC)cc3)oc2c1	2.1	-1.9	-43.6	.	89.1*	15.6
COc1ccc(CCNc2ccc(C(CC(N)=O)NC(=O)Cc3ccc(Br)cc3)cc2[N+](=O)[O-])cc1 (stereo unspecified)	5.7	-1.6	74.5*	-6.4	6.9	-2.4
O=C(N/N=C/c1ccc(N2CCOCC2)cc1)c1ccc(NS(=O)(=O)c2cccs2)cc1	-2.4	-2.1	5.6	-0.7	6.5	2.7
Fc1ccc2cc(-c3ccccc3F)ncc2c1	-0.1	-0.9	-149.2	56.6	63.1*	?
COc1ccc2nc(-c3ccccc3)[nH]c(=O)c2c1	.	-0.4	-23.8	33.7	44.4*	2.5
O=C(c1cccc(F)c1)N1CC(=O)N2[C@@H](CO)[C@H](c3ccc(C4=CCCC4)cc3)[C@@H]2C1	-1.5	.	.	.	.	.
NC(=S)Nc1ccc2c(c1)OCO2	-2.9	.	7.0	2.6	.	3.7
COc1cccc(CNC(=O)C2Cc3ccccc3CN2C(C)=O)c1 (stereo unspecified)	-1.3	0.6	8.1	-10.6	-6.4	0.1
CCn1c(-c2ccc(C)cc2)nn(CC(=O)NCCc2ccccc2)c1=S	.	.	76.5*	5.1	.	0.4
CCCNC(=O)N1[C@H](CO)[C@@H]2c3ccccc3N(C(=O)Nc3cccc(F)c3)C[C@@H]21	0.0	-2.0	.	.	-3.8	.
O=C(CCCCC(=O)Nc1ccc(F)cc1F)Nc1ccc(F)cc1F	-1.2	1.4	-8.6	.	.	33.1*
CCCSc1ccc(C(=O)Nc2ccc(F)cc2F)cn1	-2.1	1.2	3.5	?	46.0*	8.2
CC(Oc1ccccc1)C(=O)Nc1cccc(-c2nc3ccccc3[nH]2)c1 (stereo unspecified)	.	-0.2	.	.	45.9*	.
SMILES	ERAP1 inh	Cneo AK release	HIV Env fusion	MITF TRPM1 HTS	esBAF inh	Wnt bcat act
CCc1ccc(C(=O)CN2C(=O)NC(C)(c3ccc(C)cc3)C2=O)cc1 (stereo unspecified)	-1.9	3.8	69.1*	-18.7	-2.5	-1.3
Cc1ccc(S(=O)(=O)N[C@H]2C=C[C@H](CC(=O)NC3CCCCC3)O[C@H]2CO)cc1	-4.9	0.4	-7.9[16.7 µM]	.	5.4	.
OCCC1CN(Cc2nc(-c3ccccc3)cs2)CCN1C1CCCC1 (stereo unspecified)	0.5	.	-8.2	6.7	0.5	33.8*
CCCNC(=O)[C@@H]1[C@@H](CO)[C@@H]2Cn3c(cccc3=O)[C@@H]2N1CC1CCCC1	5.0	.	.	.	.	.
O=C(Nc1cccc(F)c1)c1ccc2ncsc2c1	.	-5.4	.	-4.5	15.5	.
COc1cccc(NC(=O)Nc2ccccc2Br)c1	.	-1.2	4.8	71.7	59.5*	22.9
O=C(Nc1ccc(NC(=O)C2CCCCC2)cn1)c1ccco1	.	-1.3	.	-12.0	25.2	.
CC(C)(C)c1cc(NCCCn2ccnc2)n2ncc(-c3ccccc3)c2n1	4.6	-15.0	-79.9	.	.	52.5*
N#CC1=C(N)N2C(=C(C#N)C13CCN(Cc1ccccc1)CC3)Nc1ccccc12	.	0.2	.	2.1	-9.0	.
Cc1cccc(-c2cc(C(=O)NCc3ccccn3)c3ccccc3n2)c1	-0.6	.	-14.2	2.8	.	-1.9
NC(N)=NC(=S)Nc1ccc(Cl)cc1	-2.1	3.4	-15.4	25.7	46.7*	7.2
Nc1cc(C(=O)OCC(=O)N2CCCC2)ccc1Cl	.	-1.5	.	9.6	14.0	1.7
Cc1ccc(-n2c(C)cc(/C=C3\SC(=O)NC3=O)c2C)cc1	-3.9	0.2	-57.0	77.9	?	17.9
CCc1ccc(NC(=O)c2cc(Br)ccc2Br)cc1	-3.8	.	6.2	.	.	0.3
COC(=O)C1=C(C)N(CC2CC2)C(=O)N[C@H]1c1ccc(Br)cc1	6.0	.	77.5*	.	.	-0.1
COCC#Cc1cnc2c(c1)C(=O)N([C@H](C)CO)C[C@H](C)[C@H](CN(C)C(=O)c1cccc(F)c1)O2	0.0	0.0	0.8[16.7 µM]	.	1.9	.
C[C@H]1CN([C@@H](C)CO)C(=O)Cc2cc(NC(=O)C3CCCCC3)ccc2O[C@@H]1CN(C)S(=O)(=O)c1cn(C)cn1	0.6	-0.8	-25.6[16.7 µM]	.	3.0	.
COC(=O)c1ccc(CN2C(=O)NC3(CCCCC3)C2=O)cc1	1.5	.	2.2	49.8	72.5*	17.2
O=C([C@H]1[C@H](CO)[C@H]2Cn3c(ccc(C4=CCCC4)c3=O)[C@@H]1N2Cc1nccs1)N1CCCCC1	2.3	6.2	.	.	0.4	.

Bioassay records deposited in PubChem BioAssay by Broad Institute.
